Data as given in ChEMBL document CHEMBL4138126, “Synthesis, antiproliferative, anti-tubulin activity, and docking study of new 1,2,4-triazoles as potential combretastatin analogues” (Eur J Med Chem, 2017).

How the values were obtained:
SW-620 = experiment: Growth inhibition of human SW620 cells assessed as cell growth at 10 uM after 48 hrs by sulforhodamine B assay; type: functional; settings: SW-620, 48 h, read-out: Activity
How it was run: (§1)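 NCI 60-cell-line panel from nine tumour types (leukaemia, lung, colon, CNS, melanoma, ovarian, renal, prostate, breast). Each compound was added at one single concentration, and cultures were incubated for 48 h. Results are reported as percent growth inhibition.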

OVCAR-8 = experiment: Growth inhibition of human OVCAR8 cells assessed as cell growth at 10 uM after 48 hrs by sulforhodamine B assay; type: functional; settings: OVCAR-8, 48 h, read-out: Activity
How it was run: (§2)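 NCI 60-cell-line panel screen (nine cancer types). Compounds added at single concentration 10^-5 M, cultures incubated 48 h; growth inhibition percentages reported.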

HOP-62 = experiment: Growth inhibition of human HOP62 cells assessed as cell growth at 10 uM after 48 hrs by sulforhodamine B assay; type: functional; settings: HOP-62, 48 h, read-out: Activity; how it was run: as §2
DU-145 = experiment: Growth inhibition of human DU145 cells assessed as cell growth at 10 uM after 48 hrs by sulforhodamine B assay; type: functional; settings: DU-145, 48 h, read-out: Activity; how it was run: as §2
MOLT-4 = experiment: Growth inhibition of human MOLT4 cells assessed as cell growth at 10 uM after 48 hrs by sulforhodamine B assay; type: functional; settings: MOLT-4, 48 h, read-out: Activity; how it was run: as §2
OVCAR-4 = experiment: Growth inhibition of human OVCAR4 cells assessed as cell growth at 10 uM after 48 hrs by sulforhodamine B assay; type: functional; settings: OVCAR-4, 48 h, read-out: Activity; how it was run: as §2
MDA-MB-435 = experiment: Growth inhibition of human MDA-MB-435 cells assessed as cell growth at 10 uM after 48 hrs by sulforhodamine B assay; type: functional; settings: MDA-MB-435, 48 h, read-out: Activity; how it was run: as §2
IGROV-1 = experiment: Growth inhibition of human IGROV1 cells assessed as cell growth at 10 uM after 48 hrs by sulforhodamine B assay; type: functional; settings: IGROV-1, 48 h, read-out: Activity; how it was run: as §2
M14 = experiment: Growth inhibition of human M14 cells assessed as cell growth at 10 uM after 48 hrs by sulforhodamine B assay; type: functional; settings: M14, 48 h, read-out: Activity; how it was run: as §2
MDA-MB-231 = experiment: Growth inhibition of human MDA-MB-231 cells assessed as cell growth at 10 uM after 48 hrs by sulforhodamine B assay; type: functional; settings: MDA-MB-231, 48 h, read-out: Activity; how it was run: as §2
NCI-H226 = experiment: Growth inhibition of human NCI-H226 cells assessed as cell growth at 10 uM after 48 hrs by sulforhodamine B assay; type: functional; settings: NCI-H226, 48 h, read-out: Activity; how it was run: as §2
NCI-H23 = experiment: Growth inhibition of human NCI-H23 cells assessed as cell growth at 10 uM after 48 hrs by sulforhodamine B assay; type: functional; settings: NCI-H23, 48 h, read-out: Activity; how it was run: as §2
CCRF-CEM = experiment: Growth inhibition of human CCRF-CEM cells assessed as cell growth at 10 uM after 48 hrs by sulforhodamine B assay; type: functional; settings: read-out: Activity; how it was run: as §2
HT-29 = experiment: Growth inhibition of human HT-29 cells assessed as cell growth at 10 uM after 48 hrs by sulforhodamine B assay; type: functional; settings: HT-29, 48 h, read-out: Activity; how it was run: as §2
RPMI-8226 = experiment: Growth inhibition of human RPMI8226 cells assessed as cell growth at 10 uM after 48 hrs by sulforhodamine B assay; type: functional; settings: RPMI-8226, 48 h, read-out: Activity; how it was run: as §2
HL-60(TB) = experiment: Growth inhibition of human HL-60(TB) cells assessed as cell growth at 10 uM after 48 hrs by sulforhodamine B assay; type: functional; settings: HL-60, 48 h, read-out: Activity
How it was run: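 Screened by the NCI in its 60-cell-line panel covering nine cancer types, including leukemia. Compounds were added at a single concentration, and the cultures were incubated for 48 h. Results are reported as percent growth inhibition.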

HCT-116 = experiment: Growth inhibition of human HCT116 cells assessed as cell growth at 10 uM after 48 hrs by sulforhodamine B assay; type: functional; settings: HCT-116, 48 h, read-out: Activity; how it was run: as §2
HL-60 = experiment: Cytotoxicity in human HL60 cells assessed as reduction in cell viability incubated for 48 hrs by MTT assay; type: functional, cell-based; settings: HL-60, 48 h
How it was run: (§3)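 HepG2 and HL60 (ATCC) grown in DMEM with 10% FBS, 2 mM L-glutamine, penicillin/streptomycin, amphotericin B at 37 °C, 5% CO2. Samples dissolved in DMSO, diluted thousandfold in assay. Cells seeded in serum-free medium, treated with serial concentrations 48 h; MTT 4 h, formazan dissolved in acidified isopropanol, A570. Triplicates averaged; viability relative to untreated/vehicle control.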

NCI-H522 = experiment: Growth inhibition of human NCI-H522 cells assessed as cell growth at 10 uM after 48 hrs by sulforhodamine B assay; type: functional; settings: NCI-H522, 48 h, read-out: Activity; how it was run: as §2
HepG2 = experiment: Cytotoxicity in human HepG2 cells assessed as reduction in cell viability incubated for 48 hrs by MTT assay; type: functional, cell-based; settings: HepG2, 48 h; how it was run: as §3
LOX IMVI = experiment: Growth inhibition of human LOXIMVI cells assessed as cell growth at 10 uM after 48 hrs by sulforhodamine B assay; type: functional; settings: read-out: Activity; how it was run: as §2
SF-268 = experiment: Growth inhibition of human SF268 cells assessed as cell growth at 10 uM after 48 hrs by sulforhodamine B assay; type: functional; settings: SF-268, 48 h, read-out: Activity; how it was run: as §2
RXF 393 = experiment: Growth inhibition of human RXF393 cells assessed as cell growth at 10 uM after 48 hrs by sulforhodamine B assay; type: functional; settings: RXF 393, 48 h, read-out: Activity; how it was run: as §2
SR = experiment: Growth inhibition of human SR cells assessed as cell growth at 10 uM after 48 hrs by sulforhodamine B assay; type: functional; settings: read-out: Activity; how it was run: as §1
ACHN = experiment: Growth inhibition of human ACHN cells assessed as cell growth at 10 uM after 48 hrs by sulforhodamine B assay; type: functional; settings: read-out: Activity; how it was run: as §2
HOP-92 = experiment: Growth inhibition of human HOP92 cells assessed as cell growth at 10 uM after 48 hrs by sulforhodamine B assay; type: functional; settings: HOP-92, 48 h, read-out: Activity; how it was run: as §2
MDA-MB-468 = experiment: Growth inhibition of human MDA-MB-468 cells assessed as cell growth at 10 uM after 48 hrs by sulforhodamine B assay; type: functional; settings: MDA-MB-468, 48 h, read-out: Activity; how it was run: as §2
COLO 205 = experiment: Growth inhibition of human COLO205 cells assessed as cell growth at 10 uM after 48 hrs by sulforhodamine B assay; type: functional; settings: COLO 205, 48 h, read-out: Activity; how it was run: as §2
BT-549 = experiment: Growth inhibition of human BT549 cells assessed as cell growth at 10 uM after 48 hrs by sulforhodamine B assay; type: functional; settings: BT-549, 48 h, read-out: Activity; how it was run: as §2
Hs-578T = experiment: Growth inhibition of human Hs 578T cells assessed as cell growth at 10 uM after 48 hrs by sulforhodamine B assay; type: functional; settings: read-out: Activity; how it was run: as §2
MCF7 = experiment: Growth inhibition of human MCF7 cells assessed as cell growth at 10 uM after 48 hrs by sulforhodamine B assay; type: functional; settings: MCF7, 48 h, read-out: Activity; how it was run: as §2

SMILES | growth at 10 µM (SW-620) [%] | growth at 10 µM (OVCAR-8) [%] | growth at 10 µM (HOP-62) [%] | growth at 10 µM (DU-145) [%] | growth at 10 µM (OVCAR-4) [%] | growth at 10 µM (MDA-MB-435) [%] | growth at 10 µM (IGROV-1) [%] | growth at 10 µM (M14) [%] | growth at 10 µM (MDA-MB-231) [%] | growth at 10 µM (NCI-H226) [%] | growth at 10 µM (NCI-H23) [%] | growth at 10 µM (HT-29) [%] | growth at 10 µM (RPMI-8226) [%] | growth at 10 µM (HL-60(TB)) [%] | growth at 10 µM (HCT-116) [%] | IC50 (HL-60) [µM] | growth at 10 µM (NCI-H522) [%] | IC50 (HepG2) [µM] | growth at 10 µM (LOX IMVI) [%] | growth at 10 µM (SF-268) [%] | further results
CCOc1ccc(-n2nc(C(=O)Nc3ccc(F)c(F)c3)nc2-c2cc(OC)c(OC)c(OC)c2)cc1 | 89.9 | 42.2 | 89.1 | 80 | 66.1 | 70.3 | 81.3 | 70.2 | 63.1 | 69.1 | 77.3 | 74.6 | 12.3 | 89 | 51.2 | 17.1 | 61.1 | 31.8 | 66.4 | 84.9 | growth at 10 µM (MOLT-4): 50%; growth at 10 µM (CCRF-CEM): 44.1%; growth at 10 µM (RXF 393): 84.6%; growth at 10 µM (SR): 64%; growth at 10 µM (ACHN): 64.5%; growth at 10 µM (HOP-92): 67%; growth at 10 µM (MDA-MB-468): 98.6%; growth at 10 µM (COLO 205): 63.7%; growth at 10 µM (BT-549): 65.5%; growth at 10 µM (Hs-578T): 48.1%; growth at 10 µM (MCF7): 78.8%
CCOc1ccc(-n2nc(C(=O)Nc3ccc(F)c(F)c3F)nc2-c2cc(OC)c(OC)c(OC)c2)cc1 | 103 | 93.4 | 86.5 | 105 | 78.8 | 90 | 95.6 | 93.9 | 73.6 | 91.2 | 97.5 | 87.8 | 87.2 | 81.5 | 73.4 | 10.9 | 71.5 | 10.8 | 94 | 82.3 | growth at 10 µM (RXF 393): 89.9%; growth at 10 µM (SR): 86.5%; growth at 10 µM (ACHN): 85.2%; growth at 10 µM (HOP-92): 84.9%; growth at 10 µM (MDA-MB-468): 90.2%; growth at 10 µM (COLO 205): 90%; growth at 10 µM (BT-549): 78.9%; growth at 10 µM (Hs-578T): 80.7%; growth at 10 µM (MCF7): 79.5%
CCOc1ccc(-n2nc(C(=O)NCc3ccccc3OC)nc2-c2cc(OC)c(OC)c(OC)c2)cc1 | 58 | 43.7 | 62.2 | 65.2 | 23.4 | 22.1 | 43.7 | 42.1 | 17.8 | 62.5 | 60.8 | 40.6 | 26.9 | 19.1 | 25.3 | 0.6 | 35.7 | 0.62 | 36.3 | 54.1 | growth at 10 µM (MOLT-4): 0.38%; growth at 10 µM (CCRF-CEM): 39.7%; growth at 10 µM (RXF 393): 43.5%; growth at 10 µM (SR): 35.9%; growth at 10 µM (ACHN): 19.6%; growth at 10 µM (HOP-92): 29%; growth at 10 µM (MDA-MB-468): 72.4%; growth at 10 µM (COLO 205): 30.3%; growth at 10 µM (BT-549): 33.9%; growth at 10 µM (Hs-578T): 55.1%; growth at 10 µM (MCF7): 22.1%
